Results published in ChEMBL document CHEMBL4689842, “EUbOPEN Chemogenomics Library wave 1” (2021).

Test system: HEK-293T
Assay: Multiplex assay against HEK293T;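 on Population Tubulin-Different-Phenotype (%): share of the cells with healthy nuclei that show this phenotype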
Format: toxicity, cell-based
Details: human
Summary of the method: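 Phenotypes for tubulin, mitochondrial mass and membrane permeability are expressed as per cents of healthy-nucleus cells. Cells were stained live at seeding with Hoechst33342, BioTracker Green Microtubule Cytoskeleton Dye, MitoTracker Red and Annexin V Alexa Fluor 680, then imaged after compound addition on a CQ1 microscope at 37°C and 5% CO2. Machine-learning gating in CellPathfinder separated Hoechst high-intensity objects from normal cells, divided normal cells by nuclear state (healthy, pyknosed, fragmented) and divided pyknosed cells into mitotic or apoptotic.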

[1] = 12 h, 1 µM, compound concentration 1 uM, replicate 1
[2] = 12 h, 1 µM, compound concentration 1 uM, replicate 2
[3] = 12 h, 10 µM, compound concentration 10 uM, replicate 1
[4] = 12 h, 10 µM, compound concentration 10 uM, replicate 2
[5] = 24 h, 1 µM, compound concentration 1 uM, replicate 1
[6] = 24 h, 1 µM, compound concentration 1 uM, replicate 2
[7] = 24 h, 10 µM, compound concentration 10 uM, replicate 1
[8] = 24 h, 10 µM, compound concentration 10 uM, replicate 2
[9] = 48 h, 1 µM, compound concentration 1 uM, replicate 1
[10] = 48 h, 1 µM, compound concentration 1 uM, replicate 2
[11] = 48 h, 10 µM, compound concentration 10 uM, replicate 1
[12] = 48 h, 10 µM, compound concentration 10 uM, replicate 2

CNC(=O)Nc1ccc(-c2nc(N3CC4CCC(C3)O4)c3cnn(C4CCC5(CC4)OCCO5)c3n2)cc1 was tested, and the “Population Apoptotic (%)” value [1] was 55%, the “Population Fragmented Nuclei (%)” value [1] was 24% and the “Population Healthy Nuclei (%)” value [1] was 6%. For the same compound, the “Population Hoechst High Intensity Objects (%)” value [1] was 20%, the “Population Membrane Permeable-Phenotype (%)” value [1] was 0% and the “Population Mitochondria Different-Phenotype (%)” value [1] was 75%. For the same compound, the “Population Mitotic Cells (%)” value [1] was 44%, the “Population Normal (%)” value [1] was 79% and the “Population Pyknosed Nuclei (%)” value [1] was 68%. The “Population Tubulin-Different-Phenotype (%)” value [1] was 50%, the “Total Cell Count” value [1] was 149 and the “Population Apoptotic (%)” value [2] was 23%. The “Population Fragmented Nuclei (%)” value [2] was 9%, the “Population Healthy Nuclei (%)” value [2] was 26% and the “Population Hoechst High Intensity Objects (%)” value [2] was 10%. The “Population Membrane Permeable-Phenotype (%)” value [2] was 8%, the “Population Mitochondria Different-Phenotype (%)” value [2] was 32% and the “Population Mitotic Cells (%)” value [2] was 76%. The “Population Normal (%)” value [2] was 89%, the “Population Pyknosed Nuclei (%)” value [2] was 64% and the “Population Tubulin-Different-Phenotype (%)” value [2] was 24%. For the same compound, the “Total Cell Count” value [2] was 155, the “Population Apoptotic (%)” value [3] was 76% and the “Population Fragmented Nuclei (%)” value [3] was 18%. The “Population Healthy Nuclei (%)” value [3] was 7%, the “Population Hoechst High Intensity Objects (%)” value [3] was 26% and the “Population Membrane Permeable-Phenotype (%)” value [3] was 11%. For the same compound, the “Population Mitochondria Different-Phenotype (%)” value [3] was 88%, the “Population Mitotic Cells (%)” value [3] was 23% and the “Population Normal (%)” value [3] was 73%. For the same compound, the “Population Pyknosed Nuclei (%)” value [3] was 73%, the “Population Tubulin-Different-Phenotype (%)” value [3] was 88% and the “Total Cell Count” value [3] was 167. For the same compound, the “Population Apoptotic (%)” value [4] was 56%, the “Population Fragmented Nuclei (%)” value [4] was 8% and the “Population Healthy Nuclei (%)” value [4] was 8%. For the same compound, the “Population Hoechst High Intensity Objects (%)” value [4] was 7%, the “Population Membrane Permeable-Phenotype (%)” value [4] was 6% and the “Population Mitochondria Different-Phenotype (%)” value [4] was 100%. For the same compound, the “Population Mitotic Cells (%)” value [4] was 43%, the “Population Normal (%)” value [4] was 92% and the “Population Pyknosed Nuclei (%)” value [4] was 82%. For the same compound, the “Population Tubulin-Different-Phenotype (%)” value [4] was 100%, the “Total Cell Count” value [4] was 182 and the “Population Apoptotic (%)” value [5] was 68%. The “Population Fragmented Nuclei (%)” value [5] was 32%, the “Population Healthy Nuclei (%)” value [5] was 5% and the “Population Hoechst High Intensity Objects (%)” value [5] was 29%. The “Population Membrane Permeable-Phenotype (%)” value [5] was 16%, the “Population Mitochondria Different-Phenotype (%)” value [5] was 66% and the “Population Mitotic Cells (%)” value [5] was 31%. For the same compound, the “Population Normal (%)” value [5] was 70%, the “Population Pyknosed Nuclei (%)” value [5] was 61% and the “Population Tubulin-Different-Phenotype (%)” value [5] was 16%. The “Total Cell Count” value [5] was 151, the “Population Apoptotic (%)” value [6] was 21% and the “Population Fragmented Nuclei (%)” value [6] was 12%. The “Population Healthy Nuclei (%)” value [6] was 34%, the “Population Hoechst High Intensity Objects (%)” value [6] was 10% and the “Population Membrane Permeable-Phenotype (%)” value [6] was 8%. For the same compound, the “Population Mitochondria Different-Phenotype (%)” value [6] was 35%, the “Population Mitotic Cells (%)” value [6] was 78% and the “Population Normal (%)” value [6] was 89%. The “Population Pyknosed Nuclei (%)” value [6] was 53%, the “Population Tubulin-Different-Phenotype (%)” value [6] was 20% and the “Total Cell Count” value [6] was 158. The “Population Apoptotic (%)” value [7] was 81%, the “Population Fragmented Nuclei (%)” value [7] was 23% and the “Population Healthy Nuclei (%)” value [7] was 3%. The “Population Hoechst High Intensity Objects (%)” value [7] was 27%, the “Population Membrane Permeable-Phenotype (%)” value [7] was 25% and the “Population Mitochondria Different-Phenotype (%)” value [7] was 75%. The “Population Mitotic Cells (%)” value [7] was 18%, the “Population Normal (%)” value [7] was 72% and the “Population Pyknosed Nuclei (%)” value [7] was 73%. The “Population Tubulin-Different-Phenotype (%)” value [7] was 75%, the “Total Cell Count” value [7] was 165 and the “Population Apoptotic (%)” value [8] was 68%. The “Population Fragmented Nuclei (%)” value [8] was 10%, the “Population Healthy Nuclei (%)” value [8] was 17% and the “Population Hoechst High Intensity Objects (%)” value [8] was 11%. For the same compound, the “Population Membrane Permeable-Phenotype (%)” value [8] was 17%, the “Population Mitochondria Different-Phenotype (%)” value [8] was 85% and the “Population Mitotic Cells (%)” value [8] was 31%. For the same compound, the “Population Normal (%)” value [8] was 88%, the “Population Pyknosed Nuclei (%)” value [8] was 72% and the “Population Tubulin-Different-Phenotype (%)” value [8] was 96%. The “Total Cell Count” value [8] was 182, the “Population Apoptotic (%)” value [9] was 62% and the “Population Fragmented Nuclei (%)” value [9] was 46%. The “Population Healthy Nuclei (%)” value [9] was 3%, the “Population Hoechst High Intensity Objects (%)” value [9] was 33% and the “Population Membrane Permeable-Phenotype (%)” value [9] was 0%. For the same compound, the “Population Mitochondria Different-Phenotype (%)” value [9] was 66%, the “Population Mitotic Cells (%)” value [9] was 37% and the “Population Normal (%)” value [9] was 66%. For the same compound, the “Population Pyknosed Nuclei (%)” value [9] was 50%, the “Population Tubulin-Different-Phenotype (%)” value [9] was 33% and the “Total Cell Count” value [9] was 144. The “Population Apoptotic (%)” value [10] was 34%, the “Population Fragmented Nuclei (%)” value [10] was 13% and the “Population Healthy Nuclei (%)” value [10] was 46%. The “Population Hoechst High Intensity Objects (%)” value [10] was 11%, the “Population Membrane Permeable-Phenotype (%)” value [10] was 1% and the “Population Mitochondria Different-Phenotype (%)” value [10] was 50%. The “Population Mitotic Cells (%)” value [10] was 65%, the “Population Normal (%)” value [10] was 88% and the “Population Pyknosed Nuclei (%)” value [10] was 40%. The “Population Tubulin-Different-Phenotype (%)” value [10] was 61%, the “Total Cell Count” value [10] was 138 and the “Population Apoptotic (%)” value [11] was 84%. For the same compound, the “Population Fragmented Nuclei (%)” value [11] was 35%, the “Population Healthy Nuclei (%)” value [11] was 8% and the “Population Hoechst High Intensity Objects (%)” value [11] was 23%. For the same compound, the “Population Membrane Permeable-Phenotype (%)” value [11] was 11%, the “Population Mitochondria Different-Phenotype (%)” value [11] was 100% and the “Population Mitotic Cells (%)” value [11] was 15%. The “Population Normal (%)” value [11] was 76%, the “Population Pyknosed Nuclei (%)” value [11] was 56% and the “Population Tubulin-Different-Phenotype (%)” value [11] was 100%. The “Total Cell Count” value [11] was 146, the “Population Apoptotic (%)” value [12] was 65% and the “Population Fragmented Nuclei (%)” value [12] was 8%. The “Population Healthy Nuclei (%)” value [12] was 40%, the “Population Hoechst High Intensity Objects (%)” value [12] was 8% and the “Population Membrane Permeable-Phenotype (%)” value [12] was 1%. For the same compound, the “Population Mitochondria Different-Phenotype (%)” value [12] was 83%, the “Population Mitotic Cells (%)” value [12] was 34% and the “Population Normal (%)” value [12] was 91%. For the same compound, the “Population Pyknosed Nuclei (%)” value [12] was 51%, the “Population Tubulin-Different-Phenotype (%)” value [12] was 90% and the “Total Cell Count” value [12] was 181.
